CHOP inhibitor: inhibitors of CHOP induction in ER stress response; CHO-K1 CHOP-promoter luciferase, tunicamycin-induced, 15-18 h; inhibition, % at 10 µM; actives 3.8% (n = 220,000);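 active = compounds that reduced the stress-induced luciferase reporter signal by more than about 70% of percent inhibition, limit read from the data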;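 also: 0% = tunicamycin plus vehicle and 100% = wells without tunicamycin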
PfM18AAP inh: PfM18AAP enzyme inhibition | inhibition, % at 7.35 µM | recombinant PfM18AAP, H-Glu-NHMec fluorogenic cleavage | actives 1.2% (n = 290,000);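 active = inhibition above the campaign mean inhibition over all tested compounds plus 3 SD, cut at about 28% in these data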;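 also: 0% = plate median of test compound wells and 100% = 2 mM ZnCl2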
p97 ATPase inh: blocks human p97 ATPase activity. P55072. recombinant p97 ATPase, Kinase-Glo ATP luminescence, 3 h. inhibition, % at 8 µM. actives 0.42% (n = 220,000); in the data active = inhibition above about 15%;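 also: 0% = DMSO vehicle and 100% = wells lacking enzyme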
Target sequence (P55072 whole entry, looked up): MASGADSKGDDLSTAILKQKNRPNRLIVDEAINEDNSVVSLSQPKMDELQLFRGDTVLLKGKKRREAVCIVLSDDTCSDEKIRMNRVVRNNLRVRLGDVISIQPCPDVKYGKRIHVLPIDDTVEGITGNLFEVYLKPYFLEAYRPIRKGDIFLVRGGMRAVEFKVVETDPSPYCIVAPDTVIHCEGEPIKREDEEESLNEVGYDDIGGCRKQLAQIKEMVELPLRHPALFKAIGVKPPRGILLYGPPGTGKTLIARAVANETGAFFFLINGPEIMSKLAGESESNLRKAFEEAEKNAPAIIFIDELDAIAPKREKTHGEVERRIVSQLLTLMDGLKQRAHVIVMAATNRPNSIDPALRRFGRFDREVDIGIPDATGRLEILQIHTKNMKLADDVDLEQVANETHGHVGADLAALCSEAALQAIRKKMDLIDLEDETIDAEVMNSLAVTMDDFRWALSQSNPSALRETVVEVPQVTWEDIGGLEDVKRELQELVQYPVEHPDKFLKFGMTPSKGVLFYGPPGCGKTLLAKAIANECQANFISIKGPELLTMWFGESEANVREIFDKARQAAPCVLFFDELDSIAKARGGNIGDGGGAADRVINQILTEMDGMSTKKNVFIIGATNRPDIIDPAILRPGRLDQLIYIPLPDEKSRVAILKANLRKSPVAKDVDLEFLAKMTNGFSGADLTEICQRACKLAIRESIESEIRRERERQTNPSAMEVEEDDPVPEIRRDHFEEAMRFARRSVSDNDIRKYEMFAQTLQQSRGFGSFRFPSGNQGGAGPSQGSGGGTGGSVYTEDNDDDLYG
UPR CHOP act: activators of apoptotic arm of unfolded protein response (CHOP); CHO-CHOP luciferase reporter, UPR activation, luminescence; percent of tunicamycin response over DMSO baseline; activation, % at 10 µM; actives 0.34% (n = 330,000);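 active = at 10 µM dose, activation of 40% or more, normalized to positive control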;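 also: 100% = tunicamycin at 10 µg/mL and 0% = DMSO alone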
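System: CHO CHOP reporter cells. Amount: 500 cells per well. Buffer or medium: F12 medium, 10% FBS. Compound dosing: one dose, 10 µM in 0.5% DMSO. Incubation: 6 h compound exposure at 37 °C after overnight seeding. Technique: Steady-Glo luciferase luminescence. Benchmarks: tunicamycin and DMSO controls.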
NS3 helicase inh: blocks Hepatitis C virus NS3 helicase unwinding; NS3 helicase DNA unwinding, Cy5 molecular beacon fluorescence; inhibition, % at 10.9 µM; actives 0.56% (n = 290,000); AID 1800;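 active = inhibition above the mean of all tested compounds plus 3 SD, set per campaign, cut at about 35% in these data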;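 also: 0% = DMSO wells and 100% = thioflavine S control wells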
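Control set: DMSO versus 110 µM thioflavine S; Material: NS3 helicase fragment of HCV; Measured by: Cy5 fluorescence at 0 and 60 min, beacon hairpin quenching; Read-out basis: percent inhibition from t60/t0 fluorescence ratio; Times: reaction time 60 min, 25 °C; Repeats: single replicate; Compound dosing: single dose, 10.9 µM nominal final, DMSO 0.8% final.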
UPR XBP1 act: activators of adaptive arm of unfolded protein response (XBP1); CHO-XBP1 luciferase reporter, IRE1-XBP1 UPR activation, luminescence; percent of tunicamycin response, DMSO as zero; activation, % at 20 µM; actives 0.33% (n = 330,000); AID 463104;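 active = versus positive control, 20 µM dose yields 30% or more activation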;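 also: 100% = tunicamycin at 10 µg/mL and 0% = DMSO only wells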
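Material: CHO-XBP1 cells stably carrying IRE1-XBP1-driven luciferase reporter / Amount: 1000 cells per well / Compound: 20 µM, 1% DMSO / Times: 6 h treatment, 37 °C / Detection: luciferase luminescence / Measure: % activation of reporter signal versus tunicamycin and DMSO controls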
NS3 helicase cf: HCV NS3 helicase inhibition, confirmation assay. NS3 helicase DNA unwinding, Cy5 molecular beacon fluorescence. shares compounds with NS3 helicase inh. actives 31% (n = 1,600). inhibition, % at 10.9 µM. AID 1943;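 active = inhibition above the mean of all tested compounds plus 3 SD, cutoff set per campaign, cut at about 36% in these data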
FID counter trip: counter-screen for HCV NS3 helicase inhibitors: DNA intercalator displacement. actives 4% (n = 1,600). shares compounds with NS3 helicase inh. DNA fluorescent intercalator displacement, fluorescence. inhibition, % at 7.9 µM; in the data active = inhibition above about 37%;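 also: 0% = vehicle and 100% = reference compound; higher means more displacement of ethidium bromide from the DNA hairpin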
DNA FID DR: counter-screen for HCV NS3 helicase inhibitors: DNA intercalator displacement dose response; shares compounds with NS3 helicase inh; fluorescent intercalator displacement from DNA, fluorescence; 120 tested, under 10 active; IC50, µM; call rule not given here
Active calls of the source: *; i = inactive; / = not tested or not shown. In the library only some 4.5% were active in any assay of this set; here they are far more common.

SMILES | CHOP inhibitor | PfM18AAP inh | p97 ATPase inh | UPR CHOP act | NS3 helicase inh | UPR XBP1 act | NS3 helicase cf | FID counter trip | others
O=C(CNCC1CCCO1)NCc1ccco1 (configuration not stated) | 14.9 | 5.3 | 5.2 | 0.7 | 1.6 | 3.3 | / | /
CCNc1nnc(-c2ccc(C)cc2)o1 | 13.2 | 1.6 | 1.4 | 4.7 | 51.9* | 1.7 | 4.2 | 2.0
O=C1C(=O)N(c2ccccn2)C(c2ccc(F)cc2)/C1=C(/O)c1ccc(Br)cc1 (configuration not stated) | / | 3.5 | / | 1.7 | 24.0 | 0.7 | / | /
CCCc1nc2ccccc2c(C(=O)OCC(=O)Nc2ccc(S(=O)(=O)N3CCOCC3)cc2)c1CC | 11.6 | -2.9 | 6.2 | -0.7 | -17.9 | 6.2 | / | /
CN1C(=O)C(Cl)(Cl)C(=O)c2ccccc21 | -39.8 | 38.2* | 3.6 | / | 53.4* | / | -15.2 | 2.8
COc1ccc(C2=NN(C(=O)CCCC(=O)O)C(c3cn(-c4ccccc4)nc3-c3ccccc3)C2)cc1 (configuration not stated) | 36.2 | 2.6 | -15.8 | -1.1 | 46.2* | -0.7 | 43.1* | -16.2
O=C(O)c1cccc(-n2c(/C=C/c3ccccc3)nc3ccccc3c2=O)c1 | / | 4.4 | / | 1.2 | 52.6* | -3.3 | 53.3* | -22.9 | DNA FID DR=>79.4
COc1ccccc1N1CCN(C(=O)c2ccc3nc(-c4ccco4)c(-c4ccco4)nc3c2)CC1 | 20.0 | 6.7 | -7.5 | 2.5 | 28.9 | 5.1 | / | /
CC(=O)Nc1ccc(-n2nnnc2SCC(=O)NCc2cccs2)cc1 | 4.4 | 3.2 | 6.4 | -1.3 | 4.7 | -5.0 | / | /
Cc1ccc(S(=O)(=O)N(C)C)cc1NC(=O)C(C)OC(=O)C1CCCC1 (configuration not stated) | / | / | / | 2.7 | / | -2.2 | / | /
CC(=O)N1C=Cc2c(c(C)c3c([nH]c4ccccc43)c2C)C1 | 21.9 | 12.9 | 3.7 | / | 39.3* | / | 22.6 | 34.6
COc1cc(/C=C2/C(=O)NN(c3ccc(F)cc3)C2=O)cc(Cl)c1O | / | 12.8 | / | -2.1 | 36.4* | -5.1 | 34.3 | 6.8
CCC(C)NC(=O)CSc1nc2scc(-c3ccccc3)c2c(=O)[nH]1 (configuration not stated) | 3.8 | 3.2 | 4.4 | 0.1 | 1.9 | -1.9 | / | /
Cc1cccc(NC(=O)/C=C/c2cccs2)n1 | -31.1 | 11.1 | -5.9 | 8.6 | 67.1* | -0.4 | -12.8 | 16.3
O=C(NCCCN1CCCC1=O)C1CCN(S(=O)(=O)c2cccc(Cl)c2Cl)CC1 | / | / | / | 0.2 | / | 3.2 | / | /
COc1cccc(Cn2cc(C)cc(NC(=O)NCc3ccccc3)c2=O)c1 | / | -0.9 | / | 2.4 | 40.5* | -3.0 | -3.5 | -14.5
OC(CNC1Cc2ccccc2C1)COc1ccc(F)cc1 (configuration not stated) | -26.4 | 0.0 | 6.6 | -2.0 | 37.1* | -4.1 | 0.2 | 27.4
CCC(=O)N=c1sc2cc(F)cc(F)c2n1C | / | -14.8 | -1.2 | 6.7 | 3.4 | 2.5 | / | /
N=C1/C(=C/c2ccc(OCc3ccccc3)cc2)C(=O)N=C2SC(CC(=O)N3CCOCC3)=NN12 | / | 2.1 | / | -0.1 | 24.8 | -2.9 | / | /
O=C(CS(=O)(=O)c1ccccc1)NCc1ccccc1 | / | 3.1 | / | 1.8 | 2.7 | 0.7 | / | /
N#C/C(=C\c1cccs1)C(=O)c1ccccc1Cl | -31.4 | 16.7 | 4.3 | 3.8 | 40.5* | -0.7 | -26.4 | 7.1
O=C1/C(=C\c2ccco2)CCC/C1=C\c1ccco1 | 87.4* | 22.2 | 3.5 | 4.4 | 48.2* | 3.5 | 27.1 | 28.1
Cc1ccnc(NC(=O)Nc2ccc(F)cc2)c1 | 3.9 | 7.2 | -2.8 | 2.3 | -3.4 | 3.5 | / | /
CC(C)(C)C(=O)Nc1ccc(S(=O)(=O)Nc2nccs2)cc1 | / | 1.1 | / | 0.3 | 0.0 | -0.1 | / | /
Cc1ccc2c(CC(=O)NCC3(N4CCOCC4)CCCCC3)coc2c1C | / | / | / | 0.9 | / | -3.3 | / | /
SMILES | CHOP inhibitor | PfM18AAP inh | p97 ATPase inh | UPR CHOP act | NS3 helicase inh | UPR XBP1 act | NS3 helicase cf | FID counter trip | others
CCCCCn1nc(C(=O)N2CCc3ccccc32)c2ccccc2c1=O | / | / | / | -1.2 | / | -5.5 | / | /
O=C(Nc1cc(S(=O)(=O)N2CCOCC2)ccc1O)c1ccc(S(=O)(=O)N2CCCCC2)cc1 | / | / | / | -0.5 | / | -1.1 | / | /
CCN(C[C@H]1N[C@@](C)(C(=O)OC)[C@H]2C(=O)N(Cc3ccccc3)C(=O)[C@@H]12)S(=O)(=O)c1ccc(OC)cc1 | / | / | / | 2.7 | / | 0.0 | / | /
CCOc1ccccc1CN1C(=O)NC2(CCCCCC2)C1=O | / | -4.8 | / | 1.6 | 11.7 | -3.3 | / | /
Cc1onc(-c2ccccc2)c1C(=O)N/N=C/c1ccco1 | -11.7 | 19.2 | 3.3 | -2.7 | 40.0* | -1.2 | -11.9 | -7.5
COc1cc(OC)c2c(O)c3c(c(-c4c5c(c(O)c6c(OC)cc(OC)cc46)CO[C@@H](C)[C@H]5O)c2c1)[C@H](O)[C@H](C)OC3 | -14.3 | 2.1 | -1.2 | 0.8 | 36.4* | -0.7 | 69.3* | -20.0
C=CCSC1=N/C(=C\C=C\c2ccco2)C(=O)S1 | 37.3 | 11.2 | 8.6 | -1.9 | 41.7* | 5.3 | 50.4* | 19.4 | DNA FID DR=>79.4
Oc1c(/C=C/C=C/C=Nc2ccccc2)sc(=S)n1Cc1ccccc1 | 19.9 | 8.4 | -5.2 | -1.1 | 44.4* | -5.1 | 64.6* | 32.9 | DNA FID DR=i
CCN(CC)c1ccc(C=Nc2ccc(N(C)C)cc2)c(O)c1 | 31.2 | 18.5 | 5.4 | 4.2 | 36.8* | 1.1 | 3.2 | 5.0
O=C1CC(Nc2ccc(N3CCOCC3)cc2)C(=O)N1C1CCCCC1 (configuration not stated) | -8.8 | 13.7 | 0.1 | -0.6 | 38.2* | -3.7 | -15.5 | -3.7
CCN(CC)S(=O)(=O)c1cc(OC)ccc1N=Nc1ccc(O)c2ncccc12 | / | -0.3 | / | 0.8 | 49.5* | 0.8 | 68.0* | -3.1
CCN(CC)c1ccc2c(C)c(Cl)c(=O)oc2c1 | 17.8 | 2.3 | 0.0 | 3.0 | -8.8 | 1.2 | / | /
O=C(N/N=C/c1cccn1-c1ccc([N+](=O)[O-])cc1)c1cccnc1 | 27.6 | 15.0 | -3.7 | -1.8 | 65.2* | -2.9 | 1.2 | -3.3
O=C1CN(C(=O)N[C@@H](Cc2ccccc2)C(=O)N[C@@H](Cc2ccccc2)C(=O)O)c2ccccc2N1 | / | 8.7 | / | -1.8 | 36.5* | 1.4 | -23.3 | -31.3
CCOC(=O)c1c(-c2ccccc2)csc1NC(=O)CCN1CCOCC1 | -3.9 | 1.2 | -11.6 | -0.8 | -10.7 | 1.9 | / | /
